Results as given in ChEMBL document CHEMBL1121715, “New antiarrhythmic agents. 4. 1'-(Aminoalkyl)-1,2,3,4-tetrahydronaphthalene-1-spiro-3'-pyrrolidine-2',5'-dione derivatives” (J Med Chem, 1981).
Where “and” joins values, the source holds several entries; their conditions need not be identical. Equal entries are not always repeated.

How the values were obtained:
[1] = Volume of distribution was measured at given dose of 43 umol/kg; assay type: ADME, organism-based; conditions: in vivo
Summary of the method: (§1)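 In dogs given iv infusions, blood samples were alkaline-extracted (pH 10.3) into methylene chloride and derivatized with heptafluorobutyrylimidazole. Concentrations were measured by GC-FID against an internal standard using standard curves. Clearance was total dose ÷ blood-level AUC (zero to infinity), and volume of distribution was clearance ÷ elimination rate constant.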

[2] = Percentage toxicity measured as death of mice.; assay type: organism-based; parameters: concentration or dose not given beside the values; conditions: mouse, in vivo; read-out: Death
Canis familiaris [3] = assay: Ventricular rate was measured in anesthetized dog at 0.047 dose; assay type: functional, Canis lupus familiaris, Heart; conditions: in the assay text read “unanesthetized dog” for “anesthetized dog”
Summary of the method: (§2)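 Adult female dogs (6.7–14.5 kg) had two-stage ligation of the left anterior descending coronary artery the day before testing. After control ventricular rate, % ectopic beats and mean arterial pressure were recorded, the drug (HCl salt, isotonic solution) was infused iv without anesthesia at 0.1, 0.5 or 1.0 (mg/kg)/min, mostly 0.5. Infusion continued until the arrhythmia was abolished or cardiovascular/CNS toxicity appeared. Cumulative dose is given in mmol/kg; toxicity included convulsion and P-R prolongation ≥25%.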

Canis familiaris [4] = species: Canis familiaris; assay: (§3) The dose at which toxicity was measured.; assay type: organism-based, Canis lupus familiaris; conditions: dog, in vivo; summary of the method: as §2
Canis familiaris [5] = species: Canis familiaris; assay: (§4) Toxicity of blood level was measured; assay type: organism-based, Canis lupus familiaris; conditions: dog, in vivo
Summary of the method: (§5)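 In coronary-ligated conscious dogs under iv infusion, blood was sampled at toxicity. Drug was extracted with methylene chloride at pH 10.3 (ammonium citrate/ammonia) with another analogue as internal standard, then derivatized with heptafluorobutyrylimidazole. Assay was GC-FID on 3% JXR, quantified from drug/internal standard peak-height ratio against standard curves; results in μmol/mL.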

Canis familiaris [6] = assay: Blood level was measured in anesthetized 0.047 at given dose.; assay type: functional, Canis lupus familiaris; conditions: in the assay text read “unanesthetized” for “anesthetized”
Summary of the method: (§6)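 Blood was sampled from unanesthetized dogs with coronary-ligation arrhythmias during iv drug infusion. Each 1 mL sample was mixed with internal standard and pH 10.3 ammonium citrate/ammonia buffer and extracted into methylene chloride. The extract was dried at 50 °C and derivatized with heptafluorobutyrylimidazole. Analysis was by GC with flame-ionization detection (3% JXR column, 220 °C). Concentration came from the drug/internal standard peak-height ratio against standard curves.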

Canis familiaris [7] = assay: % ectopic beats was measured in anesthetized dog at 0.047 dose.; assay type: functional, Canis lupus familiaris, Heart; conditions: in the assay text read “unanesthetized” for “anesthetized”
Summary of the method: (§7)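 Adult female dogs (6.7–14.5 kg) had the left anterior descending coronary artery ligated in two stages the day before testing. Dogs were unanesthetized. Ectopic beats (% of ventricular rate) and mean arterial pressure were read at maximal antiarrhythmic effect against the cumulative dose.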

Canis familiaris [8] = species: Canis familiaris; assay: as §3; assay type: organism-based, Canis lupus familiaris; conditions: dog, in vivo; summary of the method: as §2; remark: listed apart in the source
Canis familiaris [9] = assay: Blood level was measured in anesthetized dog at 0.016d ose.; assay type: functional, Canis lupus familiaris; conditions: in the assay text read “unanesthetized” for “anesthetized”; summary of the method: as §6
Mus musculus [10] = species: Mus musculus; assay: Percentage toxicity measured as ataxia.; assay type: organism-based; conditions: in vivo
Summary of the method: (§8)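 Mice (groups of 10) were dosed sc with drug in 0.9% saline and watched for 20 min for overt toxicity (ataxia, convulsions, loss of righting reflex, death) before chloroform exposure.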

[11] = Volume of distribution was measured at given dose of 34 umol/kg; assay type: ADME, organism-based; conditions: in vivo; summary of the method: as §1
Canis familiaris [12] = species: Canis familiaris; assay: (§9) Maximum dose of the Compound; assay type: ADME, organism-based, Canis lupus familiaris; conditions: dog, in vivo; summary of the method: as §2
Canis familiaris [13] = assay: Ventricular rate was measured in anesthetized dog at 0.016 dose; assay type: functional, Canis lupus familiaris, Heart; conditions: in the assay text read “unanesthetized dog” for “anesthetized dog”; summary of the method: as §2
Canis familiaris [14] = assay: MABP value was measured in anesthetized dog at 0.016 dose.; assay type: functional, Canis lupus familiaris; conditions: in the assay text read “unanesthetized dog” for “anesthetized dog”; summary of the method: as §7
Mus musculus [15] = assay: Protection against chloroform induced arrhythmias was measured in mice after sc administration at given dose.; assay type: functional; conditions: Mus musculus, sc; read-out: ED50
Summary of the method: (§10)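 Groups of 10 unanesthetized mice got sc injection of drug in 0.9% saline. After 20 min observation they were placed one by one in chloroform-vapor-saturated air. When breathing stopped, the thorax was opened and the heart inspected by eye; coordinated ventricular contractions counted as protected.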

[16] = Maximal concentration in dogs after 34 umol/kg intravenous dose; conditions: dog, in vivo
Mus musculus [17] = species: Mus musculus; assay: Percentage toxicity measured as loss of righting reflex.; assay type: organism-based; conditions: in vivo; summary of the method: as §8
[18] = Volume of distribution was measured at given dose of 81 umol/kg; assay type: ADME, organism-based; conditions: in vivo; summary of the method: as §1
Canis familiaris [19] = species: Canis familiaris; assay: as §9; assay type: functional, Canis lupus familiaris; summary of the method: as §2
Canis familiaris [20] = species: Canis familiaris; assay: as §4; assay type: organism-based, Canis lupus familiaris; conditions: dog, in vivo; summary of the method: as §5; remark: listed apart in the source
Canis familiaris [21] = assay: Maximal concentration in dogs after intravenous administration; conditions: dog, in vivo
[22] = as above; conditions: dog, in vivo
[23] = Total body clearance was measured at given dose.; assay type: ADME, organism-based; conditions: in vivo
Summary of the method: (§11)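 Blood levels came from the iv-infused dogs, measured by GC-FID after methylene chloride extraction and heptafluorobutyryl derivatization with an internal standard. Total body clearance was total dose divided by the blood-level AUC (zero to infinity); volume of distribution was clearance divided by the elimination rate constant.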

Canis familiaris [24] = assay: MABP value was measured in anesthetized dog at 0.047 dose.; assay type: functional, Canis lupus familiaris; conditions: in the assay text read “unanesthetized dog” for “anesthetized dog”; summary of the method: as §2
Mus musculus [25] = species: Mus musculus; assay: Percentage toxicity measured as convulsions.; assay type: organism-based; conditions: in vivo; summary of the method: as §8
Canis familiaris [26] = assay: % ectopic beats was measured in anesthetized dog at 0.016 dose.; assay type: functional, Canis lupus familiaris, Heart; conditions: in the assay text read “unanesthetized” for “anesthetized”; summary of the method: as §7
Mus musculus [27] = assay: Protection against chloroform induced arrhythmias in mice after subcutaneous administration at 100 mg/kg dose.; assay type: functional; summary of the method: as §10
Canis familiaris [28] = assay: MABP value was measured in anesthetized dog at given dose; assay type: functional, Canis lupus familiaris
Canis familiaris [29] = assay: % ectopic beats was measured in anesthetized dog at 0.028 dose; assay type: functional, Canis lupus familiaris, Heart; conditions: in the assay text read “unanesthetized” for “anesthetized”; summary of the method: as §7
[30] = Maximal concentration in dogs after 29 umol/kg intravenous dose; conditions: dog, in vivo
Mus musculus [31] = assay: Protection against chloroform induced arrhythmias was measured in mice after sc administration at given dose; assay type: functional; summary of the method: as §10
[32] = Total body clearance was measured at given dose; assay type: ADME; summary of the method: as §11
Canis familiaris [33] = assay: Blood level was measured in anesthetized dog at 0.014 dose; assay type: functional, Canis lupus familiaris
Canis familiaris [34] = assay: Ventricular rate was measured in anesthetized dog at 0.004 dose; assay type: functional, Canis lupus familiaris, Heart; conditions: in the assay text read “unanesthetized dog” for “anesthetized dog”; summary of the method: as §2
Canis familiaris [35] = assay: % ectopic beats was measured in anesthetized dog at 0.014 dose; assay type: functional, Canis lupus familiaris, Heart; conditions: in the assay text read “unanesthetized” for “anesthetized”; summary of the method: as §7
[36] = Volume of distribution was measured at given dose of 29 umol/kg; assay type: ADME, organism-based; conditions: in vivo; summary of the method: as §1
Canis familiaris [37] = species: Canis familiaris; assay: Ventricular rate was measured in […] at 0.028 dose; assay type: functional, Canis lupus familiaris, Heart; summary of the method: as §2
[38] = Volume of distribution was measured at given dose of 25 umol/kg; assay type: ADME, organism-based; conditions: in vivo; summary of the method: as §1
Canis familiaris [39] = species: Canis familiaris; assay: Blood level was measured in […] at 0.004 dose; assay type: functional, Canis lupus familiaris
Canis familiaris [40] = assay: Ventricular rate was measured in anesthetized dog at 0.014 dose; assay type: functional, Canis lupus familiaris, Heart; conditions: in the assay text read “unanesthetized dog” for “anesthetized dog”; summary of the method: as §2
Canis familiaris [41] = assay: % ectopic beats was measured in unanesthetized dog at 0.004 dose
Canis familiaris [42] = species: Canis familiaris; assay: (§12) Total dose of the compound; assay type: functional, Canis lupus familiaris; summary of the method: as §2
Canis familiaris [43] = species: Canis familiaris; assay: as §12; assay type: functional, Canis lupus familiaris; summary of the method: as §2; remark: listed apart in the source

`CCN(CC)CCCCN1C(=O)CC2(CCCc3ccc(OC)cc32)C1=O` (stereo unspecified) gave a Vd [1] of 2.47 L/kg, a mortality [2] of 0% and a Ventricular rate (Canis familiaris [3]) of 165 beats min-1. It also gave a Cumulative dose (Canis familiaris [4]) of 0.081, a Blood level (Canis familiaris [5]) of 0.029 uM ml-1 and a Blood level (Canis familiaris [6]) of 0.02 uM ml-1. The Etopic beats (Canis familiaris [7]) was 0%, the Cumulative dose (Canis familiaris [8]) was 0.02 and the Blood level (Canis familiaris [9]) was 0.011 uM ml-1. It also gave an Ataxia (Mus musculus [10]) of 0%, a Vd [11] of 2.64 L/kg and a Dose (Canis familiaris [12]) of 34 µM/kg. It also gave a Ventricular rate (Canis familiaris [13]) of 147 beats min-1, an MABP (Canis familiaris [14]) of 95 mmHg and an ED50 (Mus musculus [15]) of 130 µmol/kg. For the same molecule, the Cmax [16] was 12 µM, the “Loss of righting reflex” value (Mus musculus [17]) was 0% and the Vd [18] was 3.41 L/kg. For the same molecule, the Dose (Canis familiaris [19]) was 81 µM/kg and 43 µM/kg, the Blood level (Canis familiaris [20]) was 18 µM and the Cmax (Canis familiaris [21]) was 20 µM. The Cmax [22] was 29 µM, the ClB [23] was 8.22 mL/min/kg and 12.8 mL/min/kg and the clearance ([23]; ClB) was 10.4 mL/min/kg. The MABP (Canis familiaris [24]) was 100 mmHg, the Convulsion (Mus musculus [25]) was 0% and the Etopic beats (Canis familiaris [26]) was 1%. The Protection (Mus musculus [27]) was 80%.
In the case of `CCN(CC)CCCN1C(=O)CC2(CCCc3ccc(O)cc32)C1=O` (stereo unspecified), the MABP (Canis familiaris [28]) is reported as 85 mmHg and 125 mmHg, the mortality [2] is reported as 0% and the Etopic beats (Canis familiaris [29]) is reported as 6%. For the same molecule, the Cmax [30] was 15 µM, the ED50 (Mus musculus [31]) was 90 µmol/kg and the ClB [32] was 6.06 mL/min/kg. It also gave a clearance ([32]; ClB) of 3.81 mL/min/kg, a Blood level (Canis familiaris [33]) of 0.01 uM ml-1 and a Ventricular rate (Canis familiaris [34]) of 168 beats min-1. It also gave an Etopic beats (Canis familiaris [35]) of 0%, an Ataxia (Mus musculus [10]) of 0% and a Vd [36] of 1.6 L/kg. For the same molecule, the “Loss of righting reflex” value (Mus musculus [17]) was 0%, the Cmax [22] was 31 µM and the Ventricular rate (Canis familiaris [37]) was 153 beats min-1. For the same molecule, the Vd [38] was 1.58 L/kg, the Blood level (Canis familiaris [39]) was 0.019 uM ml-1 and the Ventricular rate (Canis familiaris [40]) was 150 beats min-1. The Ectopic beats (Canis familiaris [41]) was 3%, the Dose (Canis familiaris [42]) was 29 µM/kg and the Convulsion (Mus musculus [25]) was 0%. For the same molecule, the Dose (Canis familiaris [43]) was 25 µM/kg and the Protection (Mus musculus [27]) was 80%.
